Source: PubChem BioAssay (Broad Institute)
SR-BI uptake up = enhances SR-BI lipid uptake from DiI-HDL. hit rate 0.096% among 320,000. AID 504775. CHO ldlA[mSR-BI] cells, DiI-HDL uptake fluorescence, 3 h; 100 = double the neutral-control signal. activation, % at 12.5 µM;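 active = mean replicate activation of at least 60% and every replicate at or above 60%; inconclusive = mean or all-replicate condition met, but not both; inactive = mean below 60% and not all replicates reaching 60%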
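Material: SR-BI-overexpressing, LDLR-lacking CHO cells | Dosing: Single compound concentration, delivered by pin transfer | Probe or stimulus: Labelled HDL, 10 µg/mL | Signal: Bottom-read cell fluorescence after medium removal, ex 550/em 595 nm | Schedule: 3 h, 37 °C | Evaluation: HDL uptake via cellular fluorescence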
dFosB activator = enhances mouse delta FosB homodimer DNA binding. hit rate 0.99% among 340,000. P13346. purified delta FosB, TAMRA-CDK5 oligo fluorescence polarization; percent of positive-control signal above neutral wells. activation, % at 25 µM;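 active = mean activation above about 17%, with every replicate also reaching it, limit read from the data, passing the limit was not always enough; inconclusive = only one of the two conditions met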
Target sequence (P13346 whole entry, looked up): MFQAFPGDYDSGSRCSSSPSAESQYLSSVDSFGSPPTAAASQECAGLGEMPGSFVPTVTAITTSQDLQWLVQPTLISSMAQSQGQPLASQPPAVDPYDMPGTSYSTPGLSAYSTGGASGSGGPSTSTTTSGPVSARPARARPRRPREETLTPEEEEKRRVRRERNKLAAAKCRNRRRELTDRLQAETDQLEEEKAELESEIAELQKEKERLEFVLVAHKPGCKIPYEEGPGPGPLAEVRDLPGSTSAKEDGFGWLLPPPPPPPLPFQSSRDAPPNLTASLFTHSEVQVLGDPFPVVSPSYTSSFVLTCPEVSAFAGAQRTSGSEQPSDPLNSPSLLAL
SR-BI DiI inh = mouse SR-BI HDL lipid transfer inhibition; AID 488896; hit rate 0.96% among 320,000; ldlA[mSR-BI] CHO cells, DiI-HDL uptake fluorescence, 3 h; Q61009; inhibition, % at 12.5 µM;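 active = mean replicate inhibition of at least 70% and a set share of replicates each scoring 70 or more; inconclusive = meets just one of the two criteria; inactive = fails both criteria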
CDK5 inh = inhibitors of human CDK5/p35 kinase; inhibition, % at 10 µM; Q00535+Q15078; Recombinant CDK5/p35, ADP-Glo luminescence, 60 min; AID 488839; hit rate 0.01% among 330,000;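 active = highest replicate inhibition of at least 50% and at least 75% of replicates reaching 50%; inconclusive = only one of the two criteria met; inactive = both criteria failed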
Numbers stand for hits; n = inactive; u = inconclusive; x = no result given. Compounds with a hit are over-represented: about 2% of the library has one in this group of screens.

SMILES	SR-BI uptake up	dFosB activator	SR-BI DiI inh	CDK5 inh
CCc1ccc(C(=O)NNC(=O)[C@H](C)NC(=O)c2ccco2)cc1	n	n	n	n
COc1ccc(-n2nc3c(N4CCC(C(=O)NCCc5ccco5)CC4)nnc(C)c3c2C)cc1	n	n	n	n
COc1cc(OC)c2cc(C(=O)N/N=C/c3cccc(OC)c3O)[nH]c2c1	n	n	120.8	n
CCCCC1OC23CCCCC2C(C#N)(C#N)C1(C#N)C(=N)O3 (stereo not drawn)	n	n	n	n
COc1ccc(NC(=O)C(NC(=O)Cc2cccs2)c2ccc(C)cc2)cc1 (stereo not drawn)	64.5	n	n	n
CCOC(=O)c1c(C)[nH]c(C(=O)OCC(=O)Nc2sccc2C(N)=O)c1C	n	21.8	n	n
Cc1noc(C)c1COc1ccc(C(=O)Nc2ccccc2)cc1	n	n	n	n
CCCCc1cc(=O)oc2c(C)c(OCC(=O)N3CCCC3)ccc12	n	n	75.8	n
O=C(NCCN1CCN(C(=O)c2ccc(Br)cc2)CC1)c1ccc(Br)cc1	n	n	71.1	n
CCOC(=O)C1(Cc2cccc(Cl)c2)CCCN(C(=O)c2c(CC)noc2C)C1 (stereo not drawn)	n	n	n	n
CCOc1ccc(CCNC(=O)c2ccc(Cl)c(S(=O)(=O)N3CCOCC3)c2)cc1OCC	n	n	73.1	n
CC1=C/C(=N\OS(=O)(=O)c2ccccc2)C(C(C)C)=CC1=O	n	n	83	n
Cc1ccc(Oc2cc(C)nc(-c3ccccc3O)n2)cc1	n	n	n	n
CCc1sc(C(=O)N2CCc3cc(OC)c(OC)cc3C2CC(=O)O)cc1C (stereo not drawn)	n	n	n	n
CCOC(=O)c1[nH]c2ccc(OC)cc2c1NC(=S)N1CCN(c2cccc(C)c2C)CC1	n	n	73	n
Cc1ccc(S(=O)(=O)Nc2ccc3c(c2)C(=O)N([C@H](C)CO)C[C@H](C)[C@@H](CN(C)Cc2ccc(-c4ccccc4)cc2)O3)cc1	76.0	n	n	n
O=C1CC(c2ccccc2F)c2cc3c(cc2N1)CCC3 (stereo not drawn)	n	n	n	n
COc1ccc2c(c1)-c1c(sn(-c3ccccc3)c1=S)C(C)(C)N2	n	n	n	n
Brc1ccc(NC(c2ccccc2)c2ccncc2)cc1 (stereo not drawn)	n	n	n	n
Nc1ccccc1C(=O)NNC1=C(C(=O)C(F)(F)F)CCC1	n	n	98	n
Cc1ccc(OCc2nnc(SCC(=O)Nc3nccs3)n2-c2ccccc2)cc1C	n	n	n	n
COc1ccc(CNC(=O)[C@H](C)NC(=O)N2CCn3c2nc2ccccc23)cc1	n	n	n	n
Cc1sc(N/N=C/c2cccs2)nc1-c1ccccc1	n	n	73	n
Cc1cc(C(=O)N/N=C/c2c(CO)cnc(C)c2O)c2ccccc2n1	n	n	n	n
COc1ccc(NS(=O)(=O)c2cc([N+](=O)[O-])ccc2N/N=C\c2c(C)[nH]c3ccccc23)cc1	n	n	n	n
SMILES	SR-BI uptake up	dFosB activator	SR-BI DiI inh	CDK5 inh
COc1ccc(-c2oc3ccccc3c2C#CC(C)(C)O)cc1	n	n	79	n
CCOc1ccc(NC(=O)/C(C#N)=C/c2ccc(N3CCCC3)c(C)c2)cc1	n	n	96	n
COc1ccc(C(=O)C=CNNC(=O)c2ccc(Cl)cc2)cc1	n	n	95	n
O=C(CNC(=O)c1ccc2c(c1)OCO2)N/N=C/c1cc(Br)ccc1O	n	62	n	n
CCN(CC)c1cc(C)c2cc(NC(=O)c3ccc(Br)o3)ccc2n1	n	n	73	n
CN(CC(=O)Nc1ccc(Cl)c(Cl)c1)C(=O)CNC(=O)Cc1ccccc1	n	n	n	n
Cc1cc(C)c2c(c1)/C(=N/NC(=S)Nc1ccc(F)cc1)CCC2	n	31.4	n	n
Cc1ccc(NC(=O)c2ccc(Nc3c([N+](=O)[O-])cc([N+](=O)[O-])cc3[N+](=O)[O-])cc2)cc1	n	n	102	n
O=C(NC(=S)NNC(=O)c1ccccc1O)c1ccccc1	n	n	100	n
COc1cc(C(=O)NC(C)CCn2cccn2)ccc1OC1CCN(C(C)=O)CC1 (stereo not drawn)	n	n	n	n
O=C/C=C/c1c(-c2ccccc2)cc2oc3ccccc3cc1-2	n	n	100	n
Nc1c(C(=O)NCc2ccc3c(c2)OCO3)nnn1Cc1ccc(Br)cc1	x	20	x	n
COc1ccc(N2CCN(CCNC(=O)Nc3ccc([N+](=O)[O-])cc3OC)CC2)cc1	n	n	76	n
COc1cc2c(cc1NC(=O)Cc1ccc(C)cc1)oc1ccccc12	n	n	71.7	n
CC1CCC(NS(=O)(=O)c2ccc(Cl)nc2)CC1 (stereo not drawn)	n	n	n	n
CC1CN(C(=O)CCCN2C(=O)c3ccccc3C2=O)CC(C)O1 (stereo not drawn)	n	n	n	n
O=C(/C=C/c1ccccc1)CCN1CCCCC1	n	n	n	n
O=C(OCc1ccccc1)/C(=C(\O)c1ccccc1Br)c1ccc(-c2ccccc2)cn1	n	n	n	n
C#CCOCCOCCOCCNc1nc(N2CCN(C(=O)[C@H](CCC(=O)O)n3cc(C(N)CO)nn3)CC2)nc(N2CCN(C(=O)[C@H](Cc3cc4ccccc4[nH]3)n3cc(C(N)[C@H](C)CC)nn3)CC2)n1 (stereo partly drawn)	n	n	n	n
Cc1nonc1OCCNCc1c(C(=O)N2CCCCCCC2)nc2ccc(Cl)cn12	n	n	n	n
COc1ccc(CN2C(=O)c3ccccc3C2=O)cc1C(=O)Nc1ccccc1N1CCOCC1	n	n	n	n
CC(CN(C)Cc1ccccc1)OC(=O)c1cccc(F)c1 (stereo not drawn)	69	n	n	n
COc1ccc(C(=O)Nc2nnc(CC(=O)N/N=C/c3ccc(O)cc3O)s2)cc1	n	35.5	n	n
CCCCN(C(=O)c1cccc(-n2cccc2)c1)c1c(N)n(CCCC)c(=O)[nH]c1=O	n	n	n	n
COc1ccc(-c2nc(-c3ccc(NC(=O)c4ccc(Br)o4)cc3)no2)cc1OC	n	n	78.5	n
SMILES	SR-BI uptake up	dFosB activator	SR-BI DiI inh	CDK5 inh
O=C(COc1ccccc1[N+](=O)[O-])Nc1ccc2oc(=O)ccc2c1	n	n	n	n
COc1ccc2sc(N(CCCN(C)C)C(=O)c3ccc(C(=O)c4ccccc4)cc3)nc2c1	n	22	n	n
C[C@@H]1CN([C@@H](C)CO)C(=O)Cc2cc(NC(=O)Nc3ccc(F)cc3)ccc2O[C@@H]1CN(C)Cc1ccc(Cl)c(Cl)c1	92.6	n	n	n
COc1ccc(OC)c(NC(=O)c2sc3nc(Cc4ccccc4)cc(C(F)(F)F)c3c2N)c1	n	n	71	n
Cc1cc(Br)cc(/C=N/NC(=O)c2ccc3c(c2)OCO3)c1O	n	n	146	n
CC1Sc2ccc(C(=O)NCc3cccc(C(F)(F)F)c3)cc2NC1=O (stereo not drawn)	n	n	n	n
CCN1/C(=C/c2ccc3cccc(C)c3[n+]2CC)Sc2ccccc21	n	65.7	n	n
COC(=O)c1ccc(C2N=C(c3cccs3)CC(c3ccccc3O)N2)cc1 (stereo not drawn)	n	n	74.8	n
